In ChEMBL document CHEMBL5338825, “Structure-Based Discovery of Inhibitors of the SARS-CoV-2 Nsp14 N7-Methyltransferase” (J Med Chem, 2023):
Active and inactive are the calls of the source. The calls are words filed in the database; no cut-off is given here.

Experiments:
[1] = molecular target: Histone-lysine N-methyltransferase SUV39H2 (Homo sapiens) (UniProt Q9H5I1); assay: Inhibition of human SUV39H2 using Biotin-tagged histone H3 and 3H-SAM as substrate at 10 uM incubated for 1 hrs by TopCount scintillation proximity assay relative to control
Procedure, shortened: (§1)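 Selectivity panel against human SAM-dependent methyltransferases, radiometric format. Single test concentration of 10 μM, triplicate, read as percent inhibition.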

[2] = molecular target: Histone-lysine N-methyltransferase NSD2 (Homo sapiens) (UniProt O96028); assay: Inhibition of human NSD2 using chicken nucleosome and 3H-SAM as substrate at 10 uM incubated for 1 hrs by TopCount scintillation proximity assay relative to control
Procedure, shortened: (§2)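 Human methyltransferase panel, radiometric assays. Each compound tested at a single 10 μM concentration in triplicate. Enzymes inhibited by more than 50% were taken on to concentration–response.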

[3] = molecular target: Histone-lysine N-methyltransferase 2C (Homo sapiens) (UniProt Q8NEZ4); assay: Inhibition of human MLL3 using biotin-tagged Histone H3 and 3H-SAM as substrate at 10 uM incubated for 1 hrs by TopCount scintillation proximity assay relative to control; procedure, shortened: as §2
[4] = molecular target: Protein arginine N-methyltransferase 6 (Homo sapiens) (UniProt Q96LA8); assay: Inhibition of human PRMT6 using biotin-tagged Histone H4 and 3H-SAM as substrate at 10 uM incubated for 1 hrs by TopCount scintillation proximity assay relative to control; procedure, shortened: as §2
Homo sapiens = species on record: Homo sapiens; assay: Inhibition of MDH (unknown origin) using oxaloacetic acid as substrate preincubated with compound for 5 mins followed by substrate addition and measured after 1.5 min in the presence of NADH by absorbance based plate reader analysis; details: time 6.5 min
Procedure, shortened: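 MDH assay at room temperature in 50 mM KPi, pH 7.0, with 1% v/v DMSO final. Compound preincubated 5 min with 2 nM enzyme. Reaction started with 200 μM NADH plus 200 μM oxaloacetic acid, and absorbance followed at 340 nm for 1 min 30 s. Initial rate divided by the DMSO control rate. Single top concentration in triplicate; eight-point half-log curves in triplicate where inhibition exceeded 40%.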

[5] = molecular target: Protein arginine N-methyltransferase 3 (Homo sapiens, UniProt O60678); assay: Inhibition of human PRMT3 using biotin-tagged Histone H4 and 3H-SAM as substrate at 10 uM incubated for 1 hrs by TopCount scintillation proximity assay relative to control; procedure, shortened: as §2
[6] = molecular target: Histone-arginine methyltransferase CARM1 (Homo sapiens) (UniProt Q86X55); assay: Inhibition of human PRMT4 using biotin-tagged Histone H3 and 3H-SAM as substrate at 10 uM incubated for 1 hrs by TopCount scintillation proximity assay relative to control; procedure, shortened: as §2
[7] = molecular target: Replicase polyprotein 1ab (Severe acute respiratory syndrome coronavirus 2, UniProt P0DTD1); assay: Inhibition of N-terminal 6His/SUMO-tagged SARS-CoV-2 NSP14 expressed in Escherichia coli Rosetta 2 (DE3) PlysS cells using 5'GpppACCCCCCCCC-Biotin 3' and 3H-SAM as substrates incubated for 30 mins by TopCount scintillation proximity assay
[8] = molecular target: Protein arginine N-methyltransferase 8 (Homo sapiens) (UniProt Q9NR22); assay: Inhibition of human PRMT8 using biotin-tagged Histone H4 and 3H-SAM as substrate at 10 uM incubated for 1 hrs by TopCount scintillation proximity assay relative to control; procedure, shortened: as §2
[9] = molecular target: Protein arginine N-methyltransferase 9 (Homo sapiens) (UniProt Q6P2P2); assay: Inhibition of human PRMT9 using biotin-tagged SAP145 and 3H-SAM as substrate at 10 uM incubated for 1 hrs by TopCount scintillation proximity assay relative to control; procedure, shortened: as §2
[10] = molecular target: Protein arginine N-methyltransferase 7 (Homo sapiens) (UniProt Q9NVM4); assay: Inhibition of human PRMT7 using biotin-tagged Histone H2B and 3H-SAM as substrate at 10 uM incubated for 1 hrs by TopCount scintillation proximity assay relative to control; procedure, shortened: as §2
[11] = Aggregation property of the compound in KPi buffer at pH 7.0 assessed as formation of colloid-like particles by dynamic light scattering analysis; assay type: physicochemical
Procedure, shortened: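 Compounds diluted as 8-point half-log series in filtered 50 mM KPi, pH 7.0, with 1% v/v DMSO final. Particles detected by dynamic light scattering, triplicate at each concentration. CAC taken as the intersection of separate nonlinear fits to aggregating (>10^6 scattering intensity) and non-aggregating data.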

[12] = molecular target: Histone-lysine N-methyltransferase NSD3 (Homo sapiens) (UniProt Q9BZ95); assay: Inhibition of human NSD3 using chicken nucleosome and 3H-SAM as substrate at 10 uM incubated for 1 hrs by TopCount scintillation proximity assay relative to control; procedure, shortened: as §2
[13] = molecular target: N-lysine methyltransferase SMYD2 (Homo sapiens) (UniProt Q9NRG4); assay: Inhibition of human SMYD2 using biotin-tagged p53 and 3H-SAM as substrate at 10 uM incubated for 1 hrs by TopCount scintillation proximity assay relative to control; procedure, shortened: as §1
[14] = molecular target: Histone-lysine N-methyltransferase SETD2 (Homo sapiens) (UniProt Q9BYW2); assay: Inhibition of human SETD2 using biotin-tagged Histone H3 and 3H-SAM as substrate at 10 uM incubated for 1 hrs by TopCount scintillation proximity assay relative to control; procedure, shortened: as §1
[15] = molecular target: Histone-lysine N-methyltransferase PRDM9 (Homo sapiens) (UniProt Q9NQV7); assay: Inhibition of human PRDM9 using biotin-tagged Histone H3 and 3H-SAM as substrate at 10 uM incubated for 1 hrs by TopCount scintillation proximity assay relative to control; procedure, shortened: as §2
[16] = molecular target: Histone-lysine N-methyltransferase 2A (Homo sapiens, UniProt Q03164); assay: Inhibition of human MLL1 using biotin-tagged Histone H3 and 3H-SAM as substrate at 10 uM incubated for 1 hrs by TopCount scintillation proximity assay relative to control; procedure, shortened: as §2
[17] = molecular target: Protein arginine N-methyltransferase 5 (Homo sapiens) (UniProt O14744); assay: Inhibition of human PRMT5 using biotin-tagged Histone H4 and 3H-SAM as substrate at 10 uM incubated for 1 hrs by TopCount scintillation proximity assay relative to control; procedure, shortened: as §2
[18] = molecular target: Replicase polyprotein 1ab (Severe acute respiratory syndrome coronavirus 2) (UniProt P0DTD1); assay: Competitive inhibition of N-terminal 6His/SUMO-tagged SARS-CoV-2 NSP14 expressed in Escherichia coli Rosetta 2 (DE3) PlysS cells using 5'GpppACCCCCCCCC-Biotin 3' and 3H-SAM as substrates at increasing concentration incubated for 30 mins by TopCount scintillation proximity assay
Procedure, shortened: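 Competition pattern read from IC50 shifts. […] Separately, SAM fixed at 1.25 μM (5× Km) with RNA varied up to 0.5 μM (10× Km). A linear rise of IC50 with substrate concentration was taken as competitive inhibition.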

[19] = molecular target: Histone-lysine N-methyltransferase ASH1L (Homo sapiens) (UniProt Q9NR48); assay: Inhibition of human ASH1L using chicken nucleosome and 3H-SAM as substrate at 10 uM incubated for 1 hrs by TopCount scintillation proximity assay relative to control; procedure, shortened: as §2
[20] = molecular target: Histone-lysine N-methyltransferase KMT5C (Homo sapiens) (UniProt Q86Y97); assay: Inhibition of human SUV420H2 using Biotin-tagged H4K20me1 and 3H-SAM as substrate at 10 uM incubated for 1 hrs by TopCount scintillation proximity assay relative to control; procedure, shortened: as §1
Histone-lysine N-methyltransferase KMT5C (Homo sapiens), sequence (Q86Y97 whole entry, looked up): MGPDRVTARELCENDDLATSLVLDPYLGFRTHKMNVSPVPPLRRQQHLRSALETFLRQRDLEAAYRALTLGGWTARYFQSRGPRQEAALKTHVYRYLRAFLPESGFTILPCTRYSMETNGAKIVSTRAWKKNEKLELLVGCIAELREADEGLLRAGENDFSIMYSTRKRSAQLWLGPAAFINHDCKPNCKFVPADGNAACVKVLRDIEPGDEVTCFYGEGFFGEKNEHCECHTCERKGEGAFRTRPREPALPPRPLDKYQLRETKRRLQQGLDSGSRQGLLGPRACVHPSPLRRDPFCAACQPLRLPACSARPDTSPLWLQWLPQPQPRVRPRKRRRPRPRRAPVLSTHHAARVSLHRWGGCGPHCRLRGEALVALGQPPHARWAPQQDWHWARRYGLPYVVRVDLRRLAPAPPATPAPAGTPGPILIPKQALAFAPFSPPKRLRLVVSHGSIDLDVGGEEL

Histone-lysine N-methyltransferase SUV39H2 (Homo sapiens), sequence (Q9H5I1 whole entry): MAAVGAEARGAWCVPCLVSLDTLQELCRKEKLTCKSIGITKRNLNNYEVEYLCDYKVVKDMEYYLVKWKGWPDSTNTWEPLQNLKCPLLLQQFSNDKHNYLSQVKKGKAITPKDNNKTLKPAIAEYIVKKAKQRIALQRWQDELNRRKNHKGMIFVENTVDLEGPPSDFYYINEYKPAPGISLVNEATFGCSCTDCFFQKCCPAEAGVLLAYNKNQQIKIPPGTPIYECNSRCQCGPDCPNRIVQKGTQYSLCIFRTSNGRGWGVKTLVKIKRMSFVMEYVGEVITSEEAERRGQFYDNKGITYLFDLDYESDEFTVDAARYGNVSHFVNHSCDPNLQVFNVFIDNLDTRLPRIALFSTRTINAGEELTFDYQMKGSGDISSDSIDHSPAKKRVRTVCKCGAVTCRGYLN
N-lysine methyltransferase SMYD2 (Homo sapiens), sequence (Q9NRG4 whole entry): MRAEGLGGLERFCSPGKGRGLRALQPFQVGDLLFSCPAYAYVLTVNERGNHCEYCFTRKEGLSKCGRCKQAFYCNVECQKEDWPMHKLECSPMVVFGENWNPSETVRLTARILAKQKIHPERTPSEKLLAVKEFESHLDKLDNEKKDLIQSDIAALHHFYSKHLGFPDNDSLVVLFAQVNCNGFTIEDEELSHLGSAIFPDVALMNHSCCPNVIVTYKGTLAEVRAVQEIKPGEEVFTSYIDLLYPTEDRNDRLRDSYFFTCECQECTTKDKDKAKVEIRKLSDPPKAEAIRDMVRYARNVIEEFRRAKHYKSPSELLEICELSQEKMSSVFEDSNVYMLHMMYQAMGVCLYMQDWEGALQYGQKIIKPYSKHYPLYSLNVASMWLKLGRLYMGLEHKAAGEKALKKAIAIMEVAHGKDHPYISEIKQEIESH
Protein arginine N-methyltransferase 8 (Homo sapiens), sequence (Q9NR22 2-394 limits assumed): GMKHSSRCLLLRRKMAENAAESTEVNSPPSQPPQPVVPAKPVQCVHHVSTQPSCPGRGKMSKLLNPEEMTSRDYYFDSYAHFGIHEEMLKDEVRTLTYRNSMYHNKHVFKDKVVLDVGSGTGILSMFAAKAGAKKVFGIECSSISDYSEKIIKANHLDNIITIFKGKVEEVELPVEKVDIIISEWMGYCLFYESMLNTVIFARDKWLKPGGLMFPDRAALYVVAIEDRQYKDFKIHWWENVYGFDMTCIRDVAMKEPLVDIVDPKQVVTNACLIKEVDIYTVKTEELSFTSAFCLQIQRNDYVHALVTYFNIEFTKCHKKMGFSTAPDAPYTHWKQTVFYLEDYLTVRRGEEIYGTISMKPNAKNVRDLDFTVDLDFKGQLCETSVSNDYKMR
Histone-lysine N-methyltransferase SETD2 (Homo sapiens), sequence (Q9BYW2 whole entry): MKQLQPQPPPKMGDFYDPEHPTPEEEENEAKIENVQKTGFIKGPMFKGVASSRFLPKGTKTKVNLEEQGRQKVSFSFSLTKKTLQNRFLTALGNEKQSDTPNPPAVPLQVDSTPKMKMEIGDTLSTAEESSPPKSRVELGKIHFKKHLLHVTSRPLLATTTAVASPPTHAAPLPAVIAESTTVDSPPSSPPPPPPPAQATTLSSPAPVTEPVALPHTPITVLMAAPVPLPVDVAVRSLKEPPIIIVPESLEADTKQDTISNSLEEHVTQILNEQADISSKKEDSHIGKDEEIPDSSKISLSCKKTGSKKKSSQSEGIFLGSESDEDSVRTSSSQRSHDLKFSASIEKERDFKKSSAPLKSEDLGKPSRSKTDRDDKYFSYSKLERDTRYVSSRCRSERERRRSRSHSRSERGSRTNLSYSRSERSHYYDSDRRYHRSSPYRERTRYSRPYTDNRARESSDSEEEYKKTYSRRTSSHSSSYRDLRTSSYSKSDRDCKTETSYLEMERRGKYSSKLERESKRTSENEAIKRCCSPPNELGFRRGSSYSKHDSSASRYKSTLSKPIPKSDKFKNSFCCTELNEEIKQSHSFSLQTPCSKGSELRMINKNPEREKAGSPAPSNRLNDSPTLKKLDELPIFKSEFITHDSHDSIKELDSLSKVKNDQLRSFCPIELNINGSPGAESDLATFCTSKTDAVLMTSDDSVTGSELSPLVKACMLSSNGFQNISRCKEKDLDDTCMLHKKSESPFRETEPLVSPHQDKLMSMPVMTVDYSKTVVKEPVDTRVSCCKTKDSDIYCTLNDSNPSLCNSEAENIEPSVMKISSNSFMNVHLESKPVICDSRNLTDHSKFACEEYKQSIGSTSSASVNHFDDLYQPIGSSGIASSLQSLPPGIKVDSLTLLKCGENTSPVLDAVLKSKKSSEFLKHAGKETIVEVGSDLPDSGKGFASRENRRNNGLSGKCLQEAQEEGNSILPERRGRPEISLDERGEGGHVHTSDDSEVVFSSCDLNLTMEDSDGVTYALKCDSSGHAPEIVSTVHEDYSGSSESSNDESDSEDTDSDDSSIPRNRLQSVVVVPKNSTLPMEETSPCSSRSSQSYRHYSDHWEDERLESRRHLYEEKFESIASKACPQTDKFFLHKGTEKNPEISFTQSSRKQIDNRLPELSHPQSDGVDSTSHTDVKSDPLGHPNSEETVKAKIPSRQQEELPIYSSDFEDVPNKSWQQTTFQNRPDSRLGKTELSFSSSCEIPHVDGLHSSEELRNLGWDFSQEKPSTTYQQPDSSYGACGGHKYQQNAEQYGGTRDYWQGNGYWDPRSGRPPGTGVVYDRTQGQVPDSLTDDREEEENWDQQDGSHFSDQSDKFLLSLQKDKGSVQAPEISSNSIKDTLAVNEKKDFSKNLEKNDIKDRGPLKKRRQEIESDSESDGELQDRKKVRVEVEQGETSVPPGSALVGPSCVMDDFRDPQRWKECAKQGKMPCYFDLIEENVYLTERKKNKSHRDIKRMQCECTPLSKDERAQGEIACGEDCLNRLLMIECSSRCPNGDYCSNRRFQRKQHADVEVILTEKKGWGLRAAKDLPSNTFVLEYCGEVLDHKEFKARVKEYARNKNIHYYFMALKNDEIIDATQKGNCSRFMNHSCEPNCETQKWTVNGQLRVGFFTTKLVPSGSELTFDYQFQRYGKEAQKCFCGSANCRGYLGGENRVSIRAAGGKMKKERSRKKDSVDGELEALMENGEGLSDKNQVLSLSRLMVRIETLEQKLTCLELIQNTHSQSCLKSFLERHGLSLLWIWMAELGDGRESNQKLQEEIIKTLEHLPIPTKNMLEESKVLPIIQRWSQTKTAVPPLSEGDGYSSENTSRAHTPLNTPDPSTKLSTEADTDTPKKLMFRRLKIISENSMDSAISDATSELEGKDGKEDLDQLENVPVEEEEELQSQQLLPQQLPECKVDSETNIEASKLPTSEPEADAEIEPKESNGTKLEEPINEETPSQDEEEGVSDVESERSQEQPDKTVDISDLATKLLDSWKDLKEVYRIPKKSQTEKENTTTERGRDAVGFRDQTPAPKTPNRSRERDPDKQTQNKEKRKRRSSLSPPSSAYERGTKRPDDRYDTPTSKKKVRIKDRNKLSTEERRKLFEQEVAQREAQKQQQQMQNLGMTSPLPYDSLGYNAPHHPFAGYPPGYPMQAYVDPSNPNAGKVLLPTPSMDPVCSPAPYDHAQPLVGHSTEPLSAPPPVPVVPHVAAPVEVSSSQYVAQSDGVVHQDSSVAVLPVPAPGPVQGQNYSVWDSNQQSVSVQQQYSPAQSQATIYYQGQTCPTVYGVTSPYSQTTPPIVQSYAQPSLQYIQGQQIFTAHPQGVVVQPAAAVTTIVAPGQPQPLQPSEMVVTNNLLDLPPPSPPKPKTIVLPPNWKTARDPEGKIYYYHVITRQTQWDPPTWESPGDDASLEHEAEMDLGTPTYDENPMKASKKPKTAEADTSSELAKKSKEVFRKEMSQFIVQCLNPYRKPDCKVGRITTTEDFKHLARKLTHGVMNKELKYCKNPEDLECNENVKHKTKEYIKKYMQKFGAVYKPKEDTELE
Protein arginine N-methyltransferase 3, sequence (O60678 2-531 limits assumed): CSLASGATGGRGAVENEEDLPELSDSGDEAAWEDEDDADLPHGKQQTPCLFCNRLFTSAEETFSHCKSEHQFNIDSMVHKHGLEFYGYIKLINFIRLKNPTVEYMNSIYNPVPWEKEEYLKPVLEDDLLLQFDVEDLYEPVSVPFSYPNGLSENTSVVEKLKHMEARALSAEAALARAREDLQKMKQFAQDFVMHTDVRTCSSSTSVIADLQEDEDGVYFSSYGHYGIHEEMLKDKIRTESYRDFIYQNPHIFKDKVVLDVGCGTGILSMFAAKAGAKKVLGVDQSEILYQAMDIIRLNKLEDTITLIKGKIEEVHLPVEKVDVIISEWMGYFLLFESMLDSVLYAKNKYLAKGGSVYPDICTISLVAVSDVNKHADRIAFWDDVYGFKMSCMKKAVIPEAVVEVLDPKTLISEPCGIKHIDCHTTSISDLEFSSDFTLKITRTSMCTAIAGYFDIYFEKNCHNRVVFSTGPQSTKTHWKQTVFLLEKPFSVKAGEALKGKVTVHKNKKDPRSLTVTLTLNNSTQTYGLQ

For Cc1c(C(=O)/C=C/c2ccc(O)c([N+](=O)[O-])c2)c(C#N)c2n1CCC2, the inhibition [1] was < 50%, the inhibition [2] was < 50% and the inhibition [3] was < 50%. The inhibition [4] was < 50%, the inhibition (Homo sapiens) was “Active” and the inhibition [5] was < 50%. The inhibition [6] was < 50%, the IC50 [7] was 50 µM and the inhibition [8] was < 50%. The inhibition [9] was < 50%, the inhibition [10] was < 50% and the Activity [11] was “Not Active”. For the same molecule, the inhibition [12] was < 50%, the inhibition [13] was < 50% and the inhibition [14] was < 50%. The inhibition [15] was < 50%, the inhibition [16] was < 50% and the inhibition [17] was < 50%. The inhibition [18] was “Active”, the inhibition [19] was < 50% and the inhibition [20] was < 50%.
